# Compound activity (PubChem)
# A selection: hits, their analogues and other compounds. The true share with any hit is near 1.8%.
# CAL PDZ FP-1 = blocks peptide binding to human CAL PDZ domain; purified CAL PDZ, TMR-peptide fluorescence polarization, 1 h; AID 504414; Q9HD26; 0.02% of 330,000 active; inhibition, % at 20 µM;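 active = highest replicate inhibition of at least 40%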;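 also: plate controls were DMSO neutral control wells for no effect and unlabeled competitor peptide control wells for full effect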
#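 Test system: purified CerCALP PDZ construct; Compound dosing: one concentration, 20 µM compound; Also added: TMR-labelled reporter peptide T*-PRC34 bound in PDZ groove; Read-out: inhibition from polarization loss; Controls: unlabelled peptide and DMSO controls; Signal: FP readout, S and P plane fluorescence; Incubation: 1 h at RT.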
# GRK2 inh = human GRK2 inhibition via aptamer displacement; P25098; bead flow cytometry, FAM-aptamer displacement from GRK2; inhibition of aptamer binding, % at 10 µM; 0.59% of 330,000 active; AID 488847;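 active = inhibition of aptamer binding above 40%, roughly 3 SD of noise, on plates passing a quality check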;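 also: median bead fluorescence of bound FAM aptamer so fluorescent compounds give negative values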
# Target sequence (P25098 whole entry, looked up): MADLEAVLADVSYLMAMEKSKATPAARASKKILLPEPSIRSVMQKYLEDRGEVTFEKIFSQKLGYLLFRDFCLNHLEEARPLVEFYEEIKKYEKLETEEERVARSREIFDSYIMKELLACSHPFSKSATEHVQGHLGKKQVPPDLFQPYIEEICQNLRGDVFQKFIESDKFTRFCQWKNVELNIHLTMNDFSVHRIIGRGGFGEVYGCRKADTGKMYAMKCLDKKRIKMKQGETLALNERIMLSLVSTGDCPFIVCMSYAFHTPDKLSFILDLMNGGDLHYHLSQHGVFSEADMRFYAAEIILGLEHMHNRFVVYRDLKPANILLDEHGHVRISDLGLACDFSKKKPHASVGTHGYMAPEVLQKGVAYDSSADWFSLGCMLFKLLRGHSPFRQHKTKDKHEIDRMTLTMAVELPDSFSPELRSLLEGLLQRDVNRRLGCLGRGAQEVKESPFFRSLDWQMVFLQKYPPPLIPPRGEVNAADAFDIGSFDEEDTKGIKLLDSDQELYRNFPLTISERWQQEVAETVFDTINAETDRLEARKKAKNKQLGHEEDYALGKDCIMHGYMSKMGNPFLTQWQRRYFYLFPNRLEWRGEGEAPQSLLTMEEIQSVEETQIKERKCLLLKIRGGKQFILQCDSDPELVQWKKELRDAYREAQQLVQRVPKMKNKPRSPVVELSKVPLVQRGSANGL
# ARNT-TACC3 inh = disrupts binding between human ARNT and TACC3 | Q9Y6A5 | AlphaScreen His-ARNT PAS-B/GST-TACC3 binding, luminescence; TACC3 fragment carries E629A point mutation | inhibition, % at 9.99 µM | 0.66% of 390,000 active | AID 623870;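 active = mean inhibition of replicates at least 50% and at least half of replicates each reaching 50%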;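 also: 0% = complete ARNT plus TACC3 wells and 100% = ARNT alone without TACC3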
# CAL PDZ FP-2 = blocks peptide binding to the human CAL PDZ domain | Q9HD26 | purified CAL PDZ, TMR-peptide fluorescence polarization, 1 h | inhibition, % at 24.9 µM | 0.92% of 300,000 active | AID 602252;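 active = mean inhibition of at least 30% with at least half of replicates also reaching 30%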;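 also: 0% = DMSO neutral control and 100% = excess unlabeled competitor peptide PRC23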
# Tn7 DDE FP = inhibitors of Tn7 peptide binding to human fibrin DD(E). P02675. FP displacement of FITC-Tn7 peptide from fibrin DD(E); 0% = median of compound wells per plate. inhibition, % at 8.3 µM. 0.13% of 370,000 active. AID 720508;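 active = inhibition above the mean of compounds falling within the control limits plus 3 SD of them, cut at about 14% in these data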;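 also: 0% = plate median of compound wells and 100% = 10 µM Aha-Tn7 peptide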
#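 System: human fibrin DD(E); quantity: Fibrin-DD(E) at 2 µM final; also added: fluorescent Tn7 probe at 0.1 µM; compound dosing: single nominal test concentration of 8.3 µM per compound; schedule: 10 min preincubation, 3 h with tracer, room temperature; detection: fluorescence polarization of the labelled Tn7 tracer; repeats: one replicate per compound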
# DDE Tn6 FP inh = inhibitors of Tn6 peptide binding to human fibrin DD(E). P02675. inhibition, % at 8.3 µM. 0.21% of 370,000 active. Fibrin DD(E) TRITC-Tn6 fluorescence polarization displacement;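 active = inhibition above a per-campaign cutoff: mean of compounds within control limits plus 3 SD, cut at about 15% in these data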;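 also: 0% = median of all compound wells on the plate and 100% = blocking peptide control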
# GRK2 CP1 = human GRK2 inhibition confirmation, cherry pick 1; shares compounds with GRK2 inh; bead-bound GRK2, FAM-aptamer displacement, flow cytometry; aptamer displacement, % at 10 µM; 4% of 2,000 active;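 active = aptamer displacement above 40%, near three times the noise of non-fluorescent compounds, on plates passing quality checks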;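 also: negative values mostly reflect intrinsic compound fluorescence rather than true enhancement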
# Aptamer quench 1 = quenches fluorescent RNA aptamer, GRK2 hit artifact; shares compounds with GRK2 inh; Fluorescent RNA aptamer beads, quenching, flow cytometry; stronger effect = higher value; fluorescence change (kMESF span), kMESF (test concentration not listed); 110 tested, under 10 active; AID 504521;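 active = compounds whose bead fluorescence drops by more than 37 kMESF across the dose range, marking them as dye quenchers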
# Aptamer quench SP = counter-screen for GRK2 aptamer inhibitors: fluorescent aptamer quenchers; shares compounds with GRK2 inh; Carboxyfluorescein RNA aptamer on beads, flow cytometry quenching; stronger effect = lower value; fluorescence response (% of DMSO), % at 10 µM; 2,000 tested, under 10 active;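 active = compounds that quench the bead-bound fluorescent RNA probe, cutting fluorescence to under half of the solvent control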;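 also: counterscreen run without GRK2 so only probe quenching by compound is measured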
# GRK2 confirm 2 = confirmation of human GRK2 inhibitors binding RNA aptamer site. shares compounds with GRK2 inh. AID 504782. inhibition of aptamer binding, % at 10 µM. bead-bound GRK2, FAM-aptamer displacement, flow cytometry. 360 tested, under 10 active;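 active = inhibition of aptamer binding above 40%, about triple the noise seen with nonglowing compounds, on plates passing quality control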;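 also: negative values mostly come from compounds that fluoresce themselves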
# FAM quench CP2 = quenches fluorescent RNA aptamer, GRK2 hit artifact. shares compounds with GRK2 inh. carboxyfluorescein RNA aptamer beads, flow cytometry quenching; stronger effect = lower value. fluorescence response vs DMSO, % at 10 µM. 360 tested, under 10 active. AID 588494;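 active = response vs DMSO under 50%, meaning signal dropped by over half, treated as fluorescence quencher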;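 also: labelled aptamer on streptavidin beads without GRK2 as a quench counter-screen; 100% = bead fluorescence of DMSO wells and lower means quenching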
# * marks the source's active call; other numbers are inactive results; . = no result shown.
SMILES,CAL PDZ FP-1,GRK2 inh,ARNT-TACC3 inh,CAL PDZ FP-2,Tn7 DDE FP,DDE Tn6 FP inh,GRK2 CP1,Aptamer quench SP,others
O=C(NC1CCCCC1)c1c2c(nc3ccccc13)CCC2,-1.5,2.0,-0.4,.,-4.6,-0.9,.,.,GRK2 confirm 2=-0.9;FAM quench CP2=100.0
FC(F)(F)c1cnc(Oc2ccc(-c3nnco3)cc2)c(Cl)c1,-0.6,0.0,-9.9,-2.7,3.8,7.1,.,.,
COCCNCCCOc1ccc(C(C)(C)c2ccccc2)cc1,-2.9,100.0*,.,-17.8,-2.6,-2.5,.,.,GRK2 confirm 2=-1.4;FAM quench CP2=101.0
CC(CNc1ccccc1O)C(=O)O (stereo not drawn),-2.2,62.0*,7.6,-2.1,0.4,-5.5,.,.,GRK2 confirm 2=24.6;FAM quench CP2=108.0
O=Cc1ccc(-n2cccn2)cc1,-0.8,1.0,-5.7,10.4,-0.4,3.8,.,.,
COC(=O)c1cn(NC(=O)Cc2ccc(OC)c(OC)c2)c(=O)c2ccccc12,0.0,4.0,.,6.4,-10.8,-6.1,.,.,
CN(C)C(=O)CN(c1ccc2c(c1)OCO2)S(C)(=O)=O,-2.0,47.0*,5.1,-2.4,2.8,-7.8,4.4,103.0,
O=C(NC1CCCCC1)c1cc(S(=O)(=O)N2CCCCC2)ccc1N1CCOCC1,-1.4,42.0*,.,7.2,0.3,-4.1,-2.4,101.6,
C[C@H]1CN([C@@H](C)CO)C(=O)c2cc(NC(=O)Nc3ccccc3)ccc2O[C@H]1CN(C)Cc1ccc(-c2ccccc2)cc1,.,.,-1.1,.,.,.,.,.,
COc1cc(/C=C2\CCc3c2nc2ccccc2c3C(=O)O)cc(OC)c1OC,0.5,62.0*,1.7,-6.0,-0.3,6.6,45.1*,100.0,Aptamer quench 1=0.3
CO[C@H]1CN(C)C(=O)c2cc(NC(=O)NC(C)C)ccc2OC[C@H](C)N(Cc2ccccn2)C[C@H]1C,.,.,-0.3,.,.,.,.,.,
CC(=O)OCC1=C(C(=O)O)N2C(=O)C(NC(=O)Cn3nc(C(F)F)c(Cl)c3C)C2SC1 (stereo not drawn),-1.7,2.0,-10.9,2.3,4.2,-4.7,2.9,101.3,
CC(C)C1Nc2ccc(C(=O)O)cc2C2C=CCC21 (stereo not drawn),-2.2,2.0,-4.6,-5.2,-6.2,-1.4,.,.,
CCCn1c(=O)c2sccc2n2c(CCCC(=O)NCc3ccco3)nnc12,-2.1,70.0*,-2.4,0.4,-10.3,6.7,13.2,99.9,
CCCc1cn(CC[C@H]2CC[C@@H](NC(=O)C3CCOCC3)[C@H](CO)O2)nn1,.,.,0.8,.,.,.,.,.,
Cn1nc(C(F)(F)F)c(C(=O)Nc2ccc(F)cc2F)c1Cl,0.4,47.0*,0.4,-2.5,3.2,5.2,-1.1,97.9,
CCN(CC(=O)Nc1c(F)cccc1F)C(=O)CSCC(=O)Nc1ccc(OC)cc1,-0.5,1.0,-3.5,-2.1,2.2,-4.3,.,.,
C[C@@H]1CN([C@H](C)CO)C(=O)c2cc(NC(=O)CCC(F)(F)F)ccc2O[C@@H](C)CCCCO[C@H]1CN(C)S(=O)(=O)c1ccccc1,.,.,-4.5,.,.,.,.,.,
CC(=O)N(c1ccc(N(C(C)=O)S(=O)(=O)c2cccs2)cc1)S(=O)(=O)c1cccs1,-5.0,53.0*,-2.7,-4.1,-1.8,1.3,-1.6,99.9,
C[C@@H]1CN([C@H](C)CO)C(=O)c2cc(NC(=O)Cc3cn(C)c4ccccc34)ccc2O[C@H]1CN(C)Cc1ccncc1,.,.,6.4,.,.,.,.,.,
CCC(=O)Nc1ccc2c(c1)C(=O)N(C)[C@H]1CC[C@H](CC(=O)N[C@H](C)c3ccccc3)O[C@H]1CO2,.,.,5.0,.,.,.,.,.,
CO[C@@H]1CN(C)C(=O)c2ccc(NC(C)=O)cc2OC[C@@H](C)N(C(=O)C2CC2)C[C@@H]1C,.,.,9.5,.,.,.,.,.,
CO[C@@H]1CN(C)C(=O)c2ccc(NC(=O)c3cnccn3)cc2OC[C@H](C)N(CCc2ccccc2)C[C@H]1C,.,.,1.7,.,.,.,.,.,
COc1ccc(C2c3ccc(O)cc3Oc3ncn4nc(-c5ccco5)nc4c32)cc1OC (stereo not drawn),-2.2,57.0*,5.5,-1.9,3.2,-1.9,3.2,98.9,
CC(=O)c1ccc(NC(=O)CSc2nnc(NC(=O)c3ccco3)s2)cc1,13.5,46.0*,-16.9,-1.1,.,.,.,.,GRK2 confirm 2=-16.6;FAM quench CP2=99.0
SMILES,CAL PDZ FP-1,GRK2 inh,ARNT-TACC3 inh,CAL PDZ FP-2,Tn7 DDE FP,DDE Tn6 FP inh,GRK2 CP1,Aptamer quench SP,others
Cc1ccsc1C(=O)N1CCCC(CO)(Cc2ccccc2)C1 (stereo not drawn),-0.5,45.0*,3.3,-1.7,-8.5,-5.7,.,.,GRK2 confirm 2=-9.4;FAM quench CP2=98.0
Cc1ccccc1N1CC(C(=O)N2CCCCCC2)CC1=O (stereo not drawn),0.1,65.0*,-1.0,-3.5,0.0,3.8,-1.6,97.5,
Clc1ccccc1Cc1noc(CN2CCN(Cc3ccccn3)CC2)n1,-2.6,0.0,4.3,-0.9,8.1,4.7,.,.,
Cc1ccc(C(=O)Nc2cccc(C(F)(F)F)c2)cc1NC(=O)c1c[nH]c2cc(C(F)(F)F)ccc2c1=O,-0.6,0.0,-7.9,-3.1,-1.8,-5.0,-14.1,97.4,
O=C(C[C@H]1C[C@H]2c3cc(NC(=O)Nc4ccccc4)ccc3O[C@H]2[C@@H](CO)O1)NCC1CC1,.,.,-0.5,.,.,.,.,.,
O=C(COC(=O)CNC(=O)c1ccccc1)Nc1nnc(-c2ccccc2)o1,0.0,0.0,36.1,-3.5,-1.2,-0.1,-1.1,96.3,
O=c1c2c(ncn2C2CCCC2)n(Cc2ccccc2)c(=O)n1CCOc1ccccc1,-0.6,0.0,0.9,-3.4,-2.6,-4.6,.,.,
COc1ccc(C2=NO[C@@H]3C(=O)N(c4c(C)cccc4C)C(=O)[C@H]23)cc1OC,0.1,1.0,.,-2.1,2.2,-7.9,.,.,GRK2 confirm 2=8.7;FAM quench CP2=100.0
Nc1cccn2c(-c3ccc(Cl)cc3)cnc12,0.0,19.0,8.6,-1.2,-2.6,1.4,-1.1,98.9,
CC(C)(CS(=O)(=O)[O-])NC(=O)CC[N+](C)(C)CCO,1.2,99.0*,-1.0,-4.4,1.8,0.5,95.8*,94.4,Aptamer quench 1=-2.8
O=C(C[C@@H]1C=C[C@@H](NC(=O)C2CCC2)[C@H](CO)O1)Nc1nccs1,.,.,9.5,.,.,.,.,.,
COc1ccc(C(=O)O)cc1N1C(=O)Nc2ccccc2N1O,-0.3,78.0*,-8.2,-2.8,-1.9,1.3,-0.1,100.4,
COc1ccc(Cl)cc1C(=O)n1nc(C)cc1C,-0.1,0.0,3.4,-0.5,4.2,3.8,.,.,
